In ChEMBL document CHEMBL1146601, “Antileishmanial ring-substituted ether phospholipids” (J Med Chem, 2003):

Columns and labels:
Leishmania infantum = assay: In vitro anti-leishmanial activity against promastigote cultures of Leishmania infantum MON 235; assay type: functional, organism-based
In short: (§1)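 Promastigotes (L. donovani MHOM/IN/80/DD8/LEM 703; L. infantum MHOM/TN/80/IPT1/LEM 235) grown in RPMI 1640 with 10% FCS, L-glutamine and antibiotics at 26 °C. Seeded at 5 × 10^5 cells/mL with 3-fold medium dilutions of a 9.625 mM DMSO solution, 72 h at 26 °C. MTT added for 3 h; SDS/2-propanol stop; A550 (ref 620 nm). IC50 by Hills method.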

Leishmania donovani = assay: In vitro anti-leishmanial activity against promastigote cultures of Leishmania donovani MON 703; assay type: functional, organism-based; in short: as §1

IC50 (Leishmania infantum) [µM] | IC50 (Leishmania donovani) [µM] | SMILES
5.97 | 2.88 | C[N+](C)(C)CCOP(=O)([O-])OCCCCCCCCCCCC1C2CC3CC(C2)CC1C3 (centres undefined)
> 100 | > 100 | C[N+]1(CCOP(=O)([O-])OCCOc2ccc3ccccc3c2)CCCCC1
> 100 | > 100 | C[N+]1(CCOP(=O)([O-])OCCOc2ccccc2)CCOCC1
> 100 | > 100 | C[N+]1(CCOP(=O)([O-])OCCCCCCOc2ccccc2)CCOCC1
> 100 | 4.02 | C[N+](C)(C)CCOP(=O)([O-])OCCCCCC1C2CC3CC(C2)CC1C3 (centres undefined)
> 100 | > 100 | C[N+](C)(C)CCOP(=O)([O-])OCCOc1ccc2ccccc2c1
> 100 | > 100 | C[N+](C)(C)CCOP(=O)([O-])OCCCCCCOc1ccccc1
23.3 | 23.7 | CCCCCCCCCCCCCCC1CCC(OCCOP(=O)([O-])OCC[N+](C)(C)C)CC1 (centres undefined)
> 100 | > 100 | C[N+](C)(C)CCOP(=O)([O-])OCCOc1ccccc1
> 100 | > 100 | C[N+](C)(C)CCOP(=O)([O-])OCC12CC3CC(CC(C3)C1)C2
22.6 | 23.7 | CCCCCCCCCCCCCCCCOP(=O)([O-])OCC[N+](C)(C)C [MILTEFOSINE]

SMILES | IC50 (Leishmania infantum) [µM] | IC50 (Leishmania donovani) [µM]
C[N+]1(CCOP(=O)([O-])Oc2ccc(C34CC5CC(CC(C5)C3)C4)cc2)CCOCC1 | > 100 | > 100
